Assay outcomes (PubChem)
FLuc inhib CS = firefly luciferase enzyme inhibitors, primary screen, artefact control for luciferase-based inhibitor screens, biochemical, luminescence, ATPLite; 10 min; inhibition, % at 10 µM; 200,000 compounds, 1.5% hits;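 active = inhibition above about 50% when tested at 10 µM, limit read from the data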
Target sequence (P08659 whole entry, looked up): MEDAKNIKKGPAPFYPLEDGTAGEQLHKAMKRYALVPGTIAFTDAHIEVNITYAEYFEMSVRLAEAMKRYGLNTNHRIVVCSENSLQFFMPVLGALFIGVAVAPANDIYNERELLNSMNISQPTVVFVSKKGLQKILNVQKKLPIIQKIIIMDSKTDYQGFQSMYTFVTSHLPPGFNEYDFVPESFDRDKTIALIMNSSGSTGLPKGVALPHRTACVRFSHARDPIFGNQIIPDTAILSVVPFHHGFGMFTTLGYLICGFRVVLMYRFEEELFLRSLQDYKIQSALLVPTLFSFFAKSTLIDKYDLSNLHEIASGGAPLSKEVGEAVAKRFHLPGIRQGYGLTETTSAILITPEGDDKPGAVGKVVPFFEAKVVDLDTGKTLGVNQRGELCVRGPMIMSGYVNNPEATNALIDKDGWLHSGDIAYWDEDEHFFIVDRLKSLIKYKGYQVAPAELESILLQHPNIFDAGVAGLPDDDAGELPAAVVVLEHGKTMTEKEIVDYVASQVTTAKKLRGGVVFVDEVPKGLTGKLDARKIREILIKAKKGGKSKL
TRAIL sens C8 = viability loss with TRAIL in NB7+C8 cells, primary screen, TRAIL sensitizer project, cell-based, ATPlite luminescence | inhibition (viability loss, TRAIL sensitization), % at 10 µM | 360,000 compounds, 1% hits | AID 624354, 2012;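 active = compounds causing at least 50% loss of cell viability in the single-dose screen, relative to plate controls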
PPC-1+TRAIL kill = compounds killing PPC-1 cancer cells with TRAIL present, primary screen, TRAIL potentiator project, ATPLite luminescence, uHTS. 220,000 compounds, 0.41% hits. cell killing (% activity), % at 4 µM or 5 µM. PPC-1 cells + TRAIL, ATPLite viability luminescence;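 active = cell killing above 50% in the first pass at 4 µM, then a duplicate retest at 5 µM averaging 50% or more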;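 also: plate controls were cells with TRAIL plus DMSO for no effect and medium-only wells lacking cells for full effect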
NF-kB expr up = activators of NF-kB expression in neurons, primary screen, cell-based, HTS; AID 1239, 2008; fold change at 12.5 µM; 190,000 compounds, 1.6% hits; human neuronal cells, NF-kB reporter expression; stronger effect = higher value; in the data active = fold change above about 3.3
APP 5'UTR act = activators of APP 5'UTR luciferase reporter, primary screen, SH-SY5Y cells | SH-SY5Y APP 5'UTR luciferase reporter, luminescence; zero percent = DMSO vehicle wells | activation, % at 2 µM | 190,000 compounds, 1% hits;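 active = activation above a set limit, based on mean plus 3 SD of controls, cut at about 140% in these data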
FLuc stim CS = FLuc activators, initial screening, artefact control for FLuc-dependent activation tests, biochemical, ATPlite luminescence. ATPlite luciferase biochemical, 10 min; 0 = ATP-free wells, 1 = DMSO control. activation factor at 10 µM. 200,000 tested, under 10 active. AID 1027, 2008;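 active = luciferase activation factor, scaled between plate controls, of at least 2 with compound at 10 µM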
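System: luciferase plus luciferin reagent, cell-free; medium: PBS as buffer for the ATP substrate; dosing: test compounds dosed from 2 mM stocks in 100% DMSO; timing: 10 min post-reagent at room temperature; measured by: luminescence measurement of luciferase light output; evaluation: luciferase activation, seen as luminescence increase over controls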
Active calls of the source: *; . = no result given. Compounds with a hit are over-represented: about 2.2% of the library has one in this group of screens.

SMILES	FLuc inhib CS	TRAIL sens C8	PPC-1+TRAIL kill	NF-kB expr up	APP 5'UTR act	FLuc stim CS
CN1CCN(c2ccc(CNC(=O)C3Cc4c(-c5ccc(Cl)cc5)ccnc4O3)cc2)CC1 (stereo not given)	.	7	.	.	.	.
Fc1ccc2nc3[nH]c4ccccc4c3nc2c1	35	30	8	4.4*	157*	0.6
Cc1cccc(-c2nc3cc([N+](=O)[O-])ccc3o2)c1	18	19	6	3.5*	82	0.8
Clc1ccc(-c2nc3c4ccccc4ccn3c2Cc2ccccc2)cc1	.	17	.	.	.	.
CCOC(=O)Cc1ccc(NC(=O)c2ccc(C(C)(C)C)cc2)cc1	54*	32	48	0.36	-71	0.5
Cn1c(SCc2ccc(C#N)cc2Cl)nc2ccccc21	40	19	11	5.3*	187*	0.6
COc1ccc(Cc2nnc(N/N=C/c3ccc(Br)cc3)[nH]c2=O)cc1OC	.	-4	-7	.	.	.
NC(=S)n1[nH]c(-c2ccc([N+](=O)[O-])cc2)c(N=Nc2ccc(Cl)cc2)c1=O	3	59*	26	0.57	-30	1
Cc1cc2nc(-c3ccccc3)c(Cc3cccc(Cl)c3)n2c(C)c1Br	.	13	.	.	.	.
COC(=O)[C@]12CCCCC=C1N(CCc1ccc(OC)c(OC)c1)C(=O)[C@H](CC(=O)NCc1cccc(C(F)(F)F)c1)C2	.	21	.	.	.	.
Cn1c(O)c(N=NC(=O)c2ccccc2O)c2ccccc21	82*	42	34	3.1	216*	0.2
OCCN1CCN(Cc2cc(Cl)c3cccnc3c2O)CC1	-2	-3	16	0.77	0	1
COCC(C)NC(=O)c1noc2c1CCc1cc(OC)ccc1-2 (stereo not given)	22	10	5	2.4	42	0.8
COCCNC(=O)C1(C)CCCN(C(=O)c2cc(OC)c(OC)c(OC)c2)C1 (stereo not given)	.	-3	.	.	.	.
Cc1cccn2cc(-c3ccc(Cl)cc3)nc12	63*	35	42	9.6*	254*	0.4
N/C(=N\OC(=O)c1cccc2ccccc12)c1cccc([N+](=O)[O-])c1	2	15	2	1.4	18	1
CC(C)c1ccc(/C=N/N2CCCCC2)cc1	66*	3	9	1.3	102	0.3
Cc1ccccc1CN1CCN(C(=O)[C@H]2O[C@@H](n3cnc4c(N)ncnc43)[C@H](O)[C@@H]2O)CC1	.	2	.	.	.	.
COc1ccc2c(CC(=O)OCC(=O)N3CCc4ccccc43)coc2c1	-4	-18	5	0.99	-12	1
Cc1cccc(Nc2nc(-c3cccs3)cs2)n1	26	8	5	11*	208*	0.7
Cn1c(-c2ccc(Br)o2)nc2cc(Br)ccc21	64*	36	29	5.3*	.	0.4
CCOC(=O)N1CCN(C(=O)CCCn2c(=S)[nH]c3ccccc3c2=O)CC1	1	8	16	0.79	5	1
CCN(CC)c1ccc(NC(=O)c2cccc(C)c2OC)c(C)c1	18	5	10	4.2*	98	0.8
O=C1C=CC(=O)c2c(O)c(N3CCN(CCO)CC3)c(Cl)c(O)c21	.	90*	.	.	.	.
O=C1C=CC(=O)c2c(O)c(N3CCN(CCOCCO)CC3)c(Br)c(O)c21	.	90*	.	.	.	.
SMILES	FLuc inhib CS	TRAIL sens C8	PPC-1+TRAIL kill	NF-kB expr up	APP 5'UTR act	FLuc stim CS
Cc1cccc(CS(=O)(=O)c2ncc(Cl)c(C(=O)Nc3c(C)cccc3C)n2)c1	.	29	.	.	.	.
CC(C)(C)NC(=O)C1c2ccccc2OCC(=O)N1Cc1ccccc1 (stereo not given)	.	-23	.	.	.	.
Cc1ccc(-c2noc(-c3ccccc3F)n2)cc1	57*	26	7	6*	174*	0.4
O=C(/C=C/Nc1ccc(Oc2ccccc2)cc1)c1ccco1	69*	46	49	5.4*	164*	0.3
O=C(Nc1ccccc1SC(=O)c1ccccc1)c1ccccc1	.	-4	.	.	.	.
Cc1sc2nc(-c3cccs3)oc(=O)c2c1C	.	0	.	.	.	.
Cn1cc(Cc2ccc(C(=O)NCc3ccccc3)cn2)c2ccccc21	.	-3	.	.	.	.
